# Assay outcomes (PubChem)
# HTRA1 inhibitor: inhibitors of human serine peptidase HTRA1; recombinant HTRA1, FP-rhodamine activity-based probe, fluorescence polarization; inhibition, % at 5.96 µM; 340,000 tested, 0.5% active; in the data active = inhibition above about 36%;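 note: 0% = enzyme with DMSO and 100% = wells lacking enzyme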
# PRMT1 FP inh: inhibitors of human PRMT1; recombinant PRMT1, activity-based probe fluorescence polarization; inhibition, % at 2.79 µM; 370,000 tested, 1.3% active; AID 652257;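 active = inhibition above about 21% made by adding two undisclosed values, limit read from the data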
# SIAE inh: blocks human sialic acid acetylesterase | Q9HAT2 | SIAE FP-Rh probe binding, fluorescence polarization | inhibition, % at 9.66 µM | 370,000 tested, 0.69% active | AID 1053197;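 active = inhibition above a cutoff: mean of compounds within the control limits plus 3 SD of those, cut at about 17% in these data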;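 note: 0% = plate median of compound wells and 100% = probe without SIAE protein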
# ABHD4 inh: inhibitors of mouse ABHD4; 370,000 tested, 0.54% active; inhibition, % at 8.92 µM; purified mABHD4, FP-Rh probe fluorescence polarization; Q8VD66; AID 720543;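 active = inhibition exceeding the mean over every tested compound plus 3 SD, cut at about 30% in these data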;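 note: 0% = plate median of compound wells and 100% = S159A mutant with DMSO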
#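 system = mouse ABHD4 enzyme, wild type | medium = HEPES pH 7.0, NaCl, Pluronic buffer | also added = FP-Rh probe | incubation = Enzyme–compound pre-incubation 45 min, then probe 60 min, both 25 °C | technique = fluorescence polarization, excitation 525 nm, emission 598 nm, BODIPY TMR filters | controls = S159A mutant high control, sample median low control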
# JMJD2C inh: blocks human GASC-1 demethylase activity | inhibition, % at 2.35 µM | 330,000 tested, 0.069% active | GST-JMJD2C(1-420) H3K9me3 demethylation, DELFIA europium | Q9H3R0;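 active = more than half of a compound's replicate wells show inhibition beyond 50%, single wells judged on their own value; inconclusive = some, but no more than half, of replicates pass 50% inhibition; inactive = no replicate passes 50% inhibition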;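 note: signal counts dimethyl H3K9 product captured on neutravidin plate; 0% = median of DMSO wells and 100% = 0.3 times that DMSO median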
# Target sequence (Q9H3R0 1-420 limits assumed): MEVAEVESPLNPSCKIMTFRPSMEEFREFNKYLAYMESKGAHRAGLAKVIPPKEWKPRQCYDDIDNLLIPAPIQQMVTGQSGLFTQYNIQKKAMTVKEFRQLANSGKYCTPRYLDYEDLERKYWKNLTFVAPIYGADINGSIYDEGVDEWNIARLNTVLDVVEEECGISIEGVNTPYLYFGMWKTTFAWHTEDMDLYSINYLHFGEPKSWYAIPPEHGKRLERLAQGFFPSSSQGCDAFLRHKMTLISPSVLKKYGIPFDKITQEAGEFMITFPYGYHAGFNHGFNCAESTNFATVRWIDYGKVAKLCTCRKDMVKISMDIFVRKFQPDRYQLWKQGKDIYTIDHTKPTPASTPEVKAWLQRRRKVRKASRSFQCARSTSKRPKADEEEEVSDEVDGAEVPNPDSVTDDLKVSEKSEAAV
# SIAE confirm: human SIAE inhibition, confirmation. shares compounds with SIAE inh. 2,300 tested, 13% active. SIAE FP-Rh activity-based probe, fluorescence polarization. inhibition, % at 9.66 µM. AID 1117263;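 active = mean inhibition of the replicates above the hit cutoff set in the primary screen, cut at about 17% in these data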;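 note: 0% = SIAE with DMSO and probe and 100% = probe without SIAE; inhibitors lower polarization as more probe stays unbound to SIAE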
# Starred values were filed as active, the others as inactive; u = inconclusive; x = no result shown. This is a sample that favours compounds with a hit; in the whole collection about 2.4% have one here.
SMILES,HTRA1 inhibitor,PRMT1 FP inh,SIAE inh,ABHD4 inh,JMJD2C inh,SIAE confirm
S=C(Nc1ccc(Cl)cc1)N1CCN(Cc2ccccc2)CC1,-9,1,18*,-2,-15,6
Cc1n[nH]c(=S)n(/N=C/c2cccs2)c1=O,2,-4,19*,1,-5,-2
C#CCOCCOCCOCCNc1nc(N2CCN(C(=O)[C@H](CCCCN)n3cc([C@@H](N)C(C)CC)nn3)CC2)nc(N2CCN(C(=O)[C@H](CCCCN)n3cc([C@@H](N)C(C)CC)nn3)CC2)n1 (stereo partly specified),x,11,-1,-2,x,x
O=C(c1cccc(S(=O)(=O)N2CCCCCC2)c1)N1CCN(c2ccccc2)CC1,-1,-7,17*,-1,0,-1
O=C1CC(NCc2ccncc2)C(=O)N1c1ccccc1 (stereo unspecified),1,9,2,10,-20,x
CC(C)CN(C(=O)C1CCCCC1)C1CCS(=O)(=O)C1 (stereo unspecified),4,1,18*,11,-8,3
CN(CCn1ccnc1)C(=O)CC1C(=O)NCCN1Cc1ccccc1C(F)(F)F (stereo unspecified),-2,-1,24*,-1,-9,-1
CN(C(=O)c1cccc(N2C(=O)C3C4C=CC(C4)C3C2=O)c1)C1CCCCC1 (stereo unspecified),6,-3,19*,-1,-7,3
Cc1ccc(NC(=S)NNS(=O)(=O)c2ccc3ccccc3c2)cc1Cl,-7,2,18*,-5,-9,4
CCOC(=O)N1CCC(NC(=O)C2CCN(C(=O)N3CC(C)Oc4ccccc43)CC2)CC1 (stereo unspecified),0,0,20*,0,-5,-5
CCOc1ccc(CCN2C(=S)N([C@@H](Cc3ccc(O)cc3)CN3CCC[C@@H]3CN3C(=S)NC[C@@H]3Cc3ccc(O)cc3)C[C@@H]2Cc2ccc(O)cc2)cc1,x,-4,-19,-16,x,x
CCC(=O)C1CCCN(C(=O)c2ccc(OC3CCN(C(=O)c4cccnc4)CC3)cc2)C1 (stereo unspecified),6,2,10,6,6,x
O=C1C=CC(c2c[nH]c3ccccc23)CC1 (stereo unspecified),x,7,11,15,x,x
CCCC(=O)Nc1ccc2c(c1)C(=O)N(C)[C@H]1CC[C@@H](CC(=O)OC)O[C@@H]1CO2,x,4,0,3,x,x
CC1Cc2nc(SCC(=O)NCc3ccccc3)n(Cc3ccccc3)c(=O)c2S1 (stereo unspecified),-4,0,17*,5,5,2
Cc1ccccc1-c1nn(-c2ccc(F)cc2F)cc1CNCCCN(C)C,4,-3,18*,2,-5,7
COc1ccc(CNc2ncc(-c3ccc(F)cc3)n2C)c2ccccc12,-14,-4,18*,15,-5,8
C/C(=N\NC(=O)c1cc([N+](=O)[O-])cc([N+](=O)[O-])c1)c1ccco1,3,1,18*,5,2,4
COc1ccc(NC(=O)CSc2nncn2C)cc1OC,3,0,33*,-6,-1,0
Cc1ccc(/C=C/C(=O)c2ccccc2)cc1,-15,-5,-10,-10,12,x
OC1(c2cccc(C(F)(F)F)c2)CCN(Cc2nnnn2Cc2ccccc2)CC1,-5,4,-5,-5,36,x
O=C(CCn1c2c(c3ccccc31)CCCC2)NNC(=O)c1cccc([N+](=O)[O-])c1,-1,-1,18*,6,-1,7
CN(c1ccc(OCC(=O)OCC(=O)Nc2ccc([N+](=O)[O-])cc2)cc1)S(=O)(=O)c1cccs1,-8,4,40*,5,x,26*
O=Nc1c(O)[nH]c2ccc(Cl)c(Cl)c12,24,-2,63*,8,x,42*
OC(c1ccc(F)cc1)c1nc(-c2cncnc2)cs1 (stereo unspecified),x,-2,5,0,x,x
SMILES,HTRA1 inhibitor,PRMT1 FP inh,SIAE inh,ABHD4 inh,JMJD2C inh,SIAE confirm
COc1ccc2cc(C(=O)N/N=C/c3cc(OC)c(OC)c(OC)c3)[nH]c2c1,0,0,28*,9,8,-9
O=C(O)c1cn(-c2ccc(F)c(F)c2)c2c(F)c(F)c(F)c(F)c2c1=O,-5,3,20*,2,18,2
COc1ccccc1NC(=S)NCCN1CCOCC1,-3,-5,17*,-2,-12,3
COc1cc(NC(=O)CN2c3cccc4cccc(c34)S2(=O)=O)cc(OC)c1OC,-3,-4,29*,10,4,-5
CCC(=O)Nc1nnc(SCCOC)s1,5,1,58*,2,-8,-4
Cc1nn(CC(=O)N2CCN(S(=O)(=O)c3ccccc3)CC2)c(C)c1[N+](=O)[O-],1,-4,18*,-1,1,2
CC[C@]12c3[nH]c4cc(-c5ccco5)ccc4c3CCN1C(=O)[C@@H](CC(=O)NCC13CC4CC(CC(C4)C1)C3)C[C@@H]2C(=O)N1CCN(C(=O)c2ccco2)CC1,-9,7,18*,22,x,0
O=[N+]([O-])c1ccc(NN=Cc2cccc([N+](=O)[O-])c2)cc1,-2,2,15,6,x,x
CCOC(=O)[C@@]12CCCC3=C1N(CCC3)C(=O)[C@H]2CC(=O)NCc1cccc(C(F)(F)F)c1,x,5,3,-2,x,x
CC(C)[C@H](NC(=O)CC1CCCC1)C(=O)N1CCC[C@H]1C(=O)NCCc1ccccc1Cl,x,-5,-2,5,x,x
O=C(NN1C(=O)/C(=C\c2ccc(O)c([N+](=O)[O-])c2)SC1=S)c1ccccc1Cl,-2,6,-5,17,4,x
COc1ccc(-c2cc(-c3c(O)c(OC)c4occc4c3OC)[nH]n2)cc1,13,2,22*,10,-5,12
O=C1/C(=C\c2ccco2)SC(=S)N1c1ccccc1,12,14,25*,18,0,4
Clc1ccc(N/N=C/c2ccncc2)cc1Cl,-6,0,24*,7,-6,19*
O=C1CC(Nc2ccccc2)C(=O)N1c1ccc(N2CCOCC2)cc1 (stereo unspecified),4,2,4,0,x,x
CCCCOCC1CN(CCCC)S(=O)(=O)c2c(Oc3ccc(C(C)C)cc3)cccc2O1 (stereo unspecified),x,-2,4,0,x,x
Cc1cccc(C)c1Cn1c(C)c(C(=O)NCc2ccc([N+](=O)[O-])cc2)sc1=O,x,-4,-9,-16,x,x
CCN(CC)CCNC(=O)c1cc(-c2ccco2)nc2ccccc12,7,7,3,4,3,x
Cc1ccc(C(=O)N2c3ccccc3N=C(c3ccccc3)C2C(=O)NC(C)C)cc1 (stereo unspecified),x,-1,4,0,x,x
CC(=O)NC(c1cc(Cl)c2cccnc2c1O)C1CC1 (stereo unspecified),32,-5,16,4,3,x
COc1ccc(NC(=O)COC(=O)c2c(C)noc2C)cc1Cl,8,0,-1,1,x,x
Cc1ccc(Cn2cc(CN3[C@H](Cc4ccccc4)COc4cc(Br)ccc4S3(=O)=O)nn2)cc1,x,-3,-4,1,x,x
COc1ccc(/C=C2/SC(=S)N(Cc3ccccc3)C2=O)cc1O,-8,10,1,-9,-3,x
CCCCc1ccc(C2C3=C(CC(C)(C)CC3=O)NC3=C2C(=O)c2ccccc23)cc1 (stereo unspecified),11,-1,19*,16,0,8
